{"source": "paper PMC3574193", "about": "(Journal of medicinal chemistry, 2013)", "key": {"[1]": {"experiment": "Preliminary half-life studies in rats", "assay_type": "in vivo", "details": "data not shown"}, "[2]": {"details": "cited from earlier work"}, "human Trx W31A mutant": {"target": "T1, human Trx W31A mutant (Homo sapiens, UniProt P10599, W31A)", "T1 sequence (P10599 1-105 W31A)": "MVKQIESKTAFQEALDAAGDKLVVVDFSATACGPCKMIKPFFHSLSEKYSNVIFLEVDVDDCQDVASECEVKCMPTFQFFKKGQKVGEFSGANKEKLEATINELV", "experiment": "In vitro thioredoxin activity assay with W31A mutant", "assay_type": "biochemical", "details": "W31A mutant of human Trx", "in_short": "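Pre-reduced enzyme was desalted by spin column, quantified by A280 and used within 2 h. It was reacted with test compound, 10 µM each, in 0.1 M phosphate-citrate pH 6.0 at room temperature. Aromatic product accumulation was fitted exponentially for kinh/Ki.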"}, "[3]": {"target": "T2, extracellular TG2 in T84 enterocytic cells (Homo sapiens, UniProt P21980)", "T2 sequence (P21980 1-687)": "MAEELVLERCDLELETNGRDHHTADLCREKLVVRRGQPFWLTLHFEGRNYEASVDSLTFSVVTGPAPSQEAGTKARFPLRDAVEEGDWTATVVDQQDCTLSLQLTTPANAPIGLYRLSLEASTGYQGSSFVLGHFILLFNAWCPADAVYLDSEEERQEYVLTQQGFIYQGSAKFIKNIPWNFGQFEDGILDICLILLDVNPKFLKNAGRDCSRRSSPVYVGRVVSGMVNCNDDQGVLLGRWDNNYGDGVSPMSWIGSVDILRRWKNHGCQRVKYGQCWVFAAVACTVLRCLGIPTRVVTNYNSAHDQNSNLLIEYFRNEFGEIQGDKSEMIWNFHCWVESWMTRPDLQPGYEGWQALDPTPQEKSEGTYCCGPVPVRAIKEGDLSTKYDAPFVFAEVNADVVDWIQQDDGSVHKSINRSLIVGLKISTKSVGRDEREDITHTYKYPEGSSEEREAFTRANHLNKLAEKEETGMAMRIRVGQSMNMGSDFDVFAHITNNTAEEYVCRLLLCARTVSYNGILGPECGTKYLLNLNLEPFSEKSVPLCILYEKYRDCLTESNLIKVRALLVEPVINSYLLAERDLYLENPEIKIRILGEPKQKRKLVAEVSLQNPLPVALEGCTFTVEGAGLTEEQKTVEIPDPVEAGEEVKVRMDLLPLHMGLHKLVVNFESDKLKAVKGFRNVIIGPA", "experiment": "Trx-mediated TG2 activation in T84 enterocytic cells", "assay_type": "cell-based", "details": "25 µM ERW1041E"}}, "note": "“Also recorded” adds a separate entry of the source.", "data": [{"smiles": "CCC(C)SSc1ncc[nH]1", "note": "(stereo not shown) [Compound 1, 2-(sec-butyldisulfanyl)-1H-imidazole]", "values": [{"measurement": "half-life in rats", "setting": "[1]", "result": "short half-life"}, {"measurement": "half-life in humans", "setting": "[2]", "result": "extremely short half-life"}]}, {"smiles": "CCC(C)SSc1nc2ccccc2[nH]1", "note": "(stereo not shown) [Compound 14, 2-(sec-butyldisulfanyl)-1H-benzo[d]imidazole]", "values": [{"measurement": "kinh/Ki with W31A Trx", "setting": "human Trx W31A mutant", "result": 23700, "unit": "M⁻¹ s⁻¹"}]}, {"smiles": "O=C(NC[C@@H]1CC(Br)=NO1)[C@@H]1CCCN1C(=O)OCc1cnc2ccccc2c1", "note": "[ERW1041E, (S)-quinolin-3-ylmethyl 2-((((S)-3-bromo-4,5-dihydroisoxazol-5-yl)methyl)carbamoyl)pyrrolidine-1-carboxylate]", "values": [{"measurement": "effect on Trx mediated 5BP incorporation", "setting": "[3]", "result": "fully suppressed; also recorded: completely blocked"}]}]}
